High-throughput results from PubChem.
CHRM4 PAM: human M4 muscarinic receptor positive allosteric modulators, primary screen, CHO-K1 cells, Fluo-8 calcium fluorescence; Muscarinic acetylcholine receptor M4 (Homo sapiens), P08173; CHO-K1 hM4/Gqi5, ACh EC20; 0% = ACh EC20, 100% = maximal ACh; activation, % at 3 µM; 0.4% of 360,000 active;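 active = activation above its plate's cutoff, the mean activation of sample wells plus 3 SD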
CHRM5 PAM: human M5 muscarinic receptor positive allosteric modulators, primary screen, CHO-K1 cells, Fluo-8 calcium fluorescence | Muscarinic acetylcholine receptor M5 (Homo sapiens), P08912 | CHO-K1 hM5, ACh EC20 PAM; 0% = ACh EC20, 100% = ACh EC100 | activation, % at 3 µM | 0.3% of 360,000 active | AID 624038, 2012;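 active = activation above the run cutoff, the mean activation of all test compounds plus 3 SD, cut at about 18% in these data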
Target sequence (P08912 whole entry, looked up): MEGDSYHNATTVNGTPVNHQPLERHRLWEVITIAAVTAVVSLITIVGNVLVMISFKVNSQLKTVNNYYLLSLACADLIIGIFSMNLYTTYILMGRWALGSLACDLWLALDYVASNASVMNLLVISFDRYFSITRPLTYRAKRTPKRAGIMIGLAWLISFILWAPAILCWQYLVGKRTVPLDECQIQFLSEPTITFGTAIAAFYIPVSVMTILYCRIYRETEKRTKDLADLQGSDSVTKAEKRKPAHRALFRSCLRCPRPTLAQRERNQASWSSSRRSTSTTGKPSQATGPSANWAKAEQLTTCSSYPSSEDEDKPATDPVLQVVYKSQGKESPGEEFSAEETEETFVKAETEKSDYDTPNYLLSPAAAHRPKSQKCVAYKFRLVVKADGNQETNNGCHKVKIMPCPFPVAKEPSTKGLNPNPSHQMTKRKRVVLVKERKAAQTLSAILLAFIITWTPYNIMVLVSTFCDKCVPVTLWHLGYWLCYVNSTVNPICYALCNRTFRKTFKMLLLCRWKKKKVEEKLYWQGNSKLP
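Replicates: One well per compound, no replicates | System: Human M5 receptor in CHO-K1 cells | Benchmarks: Low control EC20 acetylcholine (0%), high control EC100 acetylcholine (100%) | Probe or stimulus: Acetylcholine, EC20 level | Times: Fluo-8 loading 80 min at 37 °C plus 30 min room temperature | Signal: Intracellular calcium via Fluo-8 fluorescence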
CHRM4 antagonist: human M4 muscarinic receptor antagonists, primary screen, CHO cells, Fluo-8 calcium fluorescence. CHO-hM4 cells, ACh EC80. Muscarinic acetylcholine receptor M4 (Homo sapiens), P08173. 0.73% of 360,000 active. AID 624125, 2012. inhibition, % at 3 µM;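 active = inhibition above its plate's cutoff, the mean inhibition of sample wells plus 3 SD, cut at about 27% in these data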;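 also: 0% = acetylcholine EC80 with DMSO and 100% = DMSO without agonist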
CHRM5 antagonist: human M5 muscarinic receptor antagonists, primary screen, CHO cells, Fluo-8 calcium fluorescence. 0.59% of 360,000 active. CHO-hM5 cells, ACh EC80. Muscarinic acetylcholine receptor M5 (Homo sapiens), P08912. inhibition, % at 3 µM. AID 624040, 2012;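 active = inhibition above a per-plate cutoff, the mean of that plate's test compounds plus 3 SD, cut at about 27% in these data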;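 also: 0% = acetylcholine EC80 with DMSO and 100% = DMSO without agonist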
CHRM4 agonist: human M4 muscarinic receptor agonists, primary screen, CHO-K1 cells, Fluo-8 calcium fluorescence. Muscarinic acetylcholine receptor M4 (Homo sapiens), P08173. CHO-K1 hM4/Gqi5; vehicle 0%, full acetylcholine response 100%. activation, % at 3 µM. 0.14% of 360,000 active. AID 624127, 2012;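 active = activation above the run mean over all test wells plus 3 SD, cut at about 32% in these data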;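 also: peak over basal fluorescence ratio per well then scaled between controls; 0% = DMSO wells and 100% = acetylcholine at EC100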
M5 ag: human M5 muscarinic receptor agonists, primary screen, CHO-K1 cells, Fluo-8 calcium fluorescence; Muscarinic acetylcholine receptor M5 (Homo sapiens), P08912; CHO-K1 hM5 cells; 0% DMSO wells, 100% maximal acetylcholine response; activation, % at 3 µM; 0.19% of 360,000 active;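 active = activation above the run's mean over test compounds plus 3 SD, cut at about 23% in these data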;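 also: signal is peak over basal fluorescence ratio across the kinetic read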
The depositor's hits bear a star; ! = not confirmed by another sample. Most compounds without a hit are left out; they make up all but 1.9% or so of the library.

SMILES | CHRM4 PAM | CHRM5 PAM | CHRM4 antagonist | CHRM5 antagonist | CHRM4 agonist | M5 ag
O=C(Nc1cccc(Cl)c1)Nc1cc(S(=O)(=O)N2CCCCC2)ccc1Cl | -14.9 | -18.3 | 15.7 | 29.5* | 9.5 | 4.0
C[C@H](CO)N1C[C@H](C)[C@@H](CN(C)Cc2ccc(O)cc2)OCc2cnnn2CCCC1=O | 6.7 | 1.6 | -1.9 | 3.8 | -0.9 | -0.8
c1ccc(CNc2ncnc3ccccc23)cc1 | -13.3 | -13.5 | 38.2*! | 20.4 | 33.8*! | 24.0*!
O=c1[nH]c(C2CCN(S(=O)(=O)c3cccc([N+](=O)[O-])c3)CC2)nc2c1nnn2Cc1ccccc1 | -20.5 | 2.6 | 55.1* | 7.9 | 0.9 | -1.9
COc1cc(NCCCC(C)N)c2ncccc2c1 (centres undefined) | 2.9 | 22.1* | -2.2 | 4.8 | 2.4 | -0.3
Cc1cccc(NC(=O)c2ccc(F)c(S(=O)(=O)NCc3ccco3)c2)c1 | 2.9 | 19.4* | -8.4 | -15.6 | 1.1 | 2.4
CCCn1c(-c2ccncc2)n[nH]c1=S | 6.9 | 21.9* | -3.9 | -0.5 | 2.2 | 1.4
O=C(Nc1ccc(Cl)cc1)Nc1ccc(N2CCCC2)c(S(=O)(=O)Nc2ccccc2Cl)c1 | -5.4 | -15.3 | 16.5 | 27.4* | 6.1 | -0.7
COC(=O)c1c(N)n(CCCN2CCOCC2)c2nc3ccccc3nc12 | -2.2 | -11.8 | 4.4 | 9.5 | 1.5 | 0.2
O=C1NC(=O)C2(N1)c1ccccc1-c1ccccc12 | -0.8 | 3.7 | -1.4 | 9.3 | -0.1 | -0.1
CCOc1cc(/C=N/NC(=O)Cc2ccc(C(F)(F)F)cc2[N+](=O)[O-])c(Br)cc1OC | 9.1 | 21.9* | -14.4 | -8.3 | 0.2 | 0.7
COc1ccc(Nc2ncc(C(=O)N3CCC(C(N)=O)CC3)c3ccccc23)cc1 | -5.6 | 5.3 | 5.2 | 10.1 | 0.3 | -3.1
CCOC(=O)c1nnc(-c2ccccc2)nc1Sc1ccccc1Cl | 1.0 | -1.9 | -10.7 | 29.2* | -0.1 | 0.3
Cc1cccc(C(=O)OCC(=O)N(C)c2ccccc2)c1C | -3.2 | -8.8 | 2.2 | 15.6 | 5.6 | -3.5
CC1(C(=O)Nc2ccc3c(c2)OCO3)CCN1Cc1csc2ccccc12 (centres undefined) | -12.3 | -19.8 | 10.6 | 13.0 | 3.4 | -2.5
c1ccc2oc(SCc3cn4ccsc4n3)nc2c1 | -16.8 | -5.6 | 37.5* | 6.6 | 0.2 | -13.2
Cc1cc2n(n1)C(c1ccco1)Nc1ccccc1-2 (centres undefined) | 13.6 | -0.2 | -1.7 | 4.2 | 1.1 | -1.5
Cc1noc(C)c1C(=O)Nc1ccc(S(=O)(=O)N2CCC(C)CC2)cc1 | -5.4 | -1.4 | 1.4 | 0.7 | 11.3 | 9.1
CN(C)c1nn(C(=O)Nc2cccc(C(F)(F)F)c2)cc1-c1ccccc1 | -15.6 | -15.0 | 26.8* | 36.4* | 17.5 | 4.6
Cc1cccc(NC(=O)NCc2cccnc2)c1C | 5.3 | 4.2 | -23.3 | -4.4 | -0.2 | -1.3
C=CCN1C(=O)C2(OCCCO2)c2cc(CCCC)ccc21 | -1.8 | 5.0 | -2.8 | 4.8 | -2.3 | -4.8
COC(=O)CCC(C)C1CCC2C3CCC4CC(O)CCC4(C)C3=CC(=O)C12C (centres undefined) | -7.2 | -4.0 | -12.6 | 2.4 | 5.0 | 1.2
CC(=O)Oc1ccc(/C(C)=N/N2CCN(Cc3ccc(C)cc3)CC2)cc1 | -5.7 | -7.9 | 3.3 | -4.7 | 0.6 | -0.4
O=C1CC(c2cccc(Cl)c2)CC(O)=C1C=NC1CCCC1 (centres undefined) | 0.5 | -3.3 | 8.0 | -7.3 | -0.3 | -5.4
Clc1cccc(Cl)c1/C=N/Nc1c(Cl)cncc1Cl | -1.3 | 27.9* | 4.3 | -15.0 | 0.0 | 5.5
SMILES | CHRM4 PAM | CHRM5 PAM | CHRM4 antagonist | CHRM5 antagonist | CHRM4 agonist | M5 ag
CC1=CC2=NC(=O)/C(=C/c3coc4ccc(Cl)cc4c3=O)C(=N)N2O1 | -13.8 | -29.2 | 23.3 | 40.5* | 44.9* | 83.1*
COCCN(C(=O)COC(=O)/C=C/c1ccc(Cl)c(Cl)c1)c1c(N)n(Cc2ccccc2)c(=O)[nH]c1=O | 9.1 | -2.8 | 6.0 | 2.1 | 0.7 | 2.1
CN(C(=O)COC(=O)C1=COCCO1)c1c(N)n(Cc2ccccc2)c(=O)[nH]c1=O | -1.5 | 4.8 | 10.3 | -0.1 | 0.5 | 3.8
O=C(Nc1ncccc1O)c1c(O)c2ccccc2[nH]c1=O | 16.1 | -6.4 | -5.6 | 14.3 | 0.6 | -2.1
CCCC(=O)Nc1ccc(-c2csc(NNC(C)=O)n2)cc1 | 15.3 | 20.8* | -8.9 | -11.6 | 0.2 | 5.3
Cc1nc(NC(=O)Nc2ccc(Cl)cc2)sc1C | -0.1 | -5.4 | 28.2* | 5.2 | 6.8 | 3.8
CN1CCN(C(=O)C[C@H]2CC[C@H]3[C@@H](COC[C@@H](O)CN3C(=O)C3CCCC3)O2)CC1 | 13.2 | -6.1 | -11.1 | 9.2 | 2.1 | 0.1
Cc1ccc(S(=O)(=O)N(C)C)cc1NC(=O)C(C)N(C)Cc1sccc1C (centres undefined) | -14.8 | -11.3 | 11.5 | 29.8* | 6.3 | -3.3
CC[C@@H](C(=O)[C@@H](C)[C@@H](O)[C@H](C)CCc1ccc(C)c(O)c1C(=O)O)[C@H]1O[C@](CC)([C@H]2CC[C@](O)(CC)[C@H](C)O2)C[C@@H]1C | -11.1 | -14.2 | 5.0 | 0.2 | 71.7* | 26.9*
N#C/C(=C\c1ccc(N2CCOCC2)o1)C(=O)NCCc1ccccc1 | -12.9 | -22.9 | 3.1 | 16.1 | 34.5* | 47.0*
Nc1cccc(C#Cc2ccc3c(c2)C(=O)/C(=C/c2ccsc2)O3)c1 | 2.5 | -7.6 | -19.7 | 14.1 | 5.7 | -0.2
O=C(Nc1ccc(N2CCN(C(=O)c3ccco3)CC2)c(Cl)c1)c1cc2ccccc2o1 | -16.2 | -23.0 | 51.2* | 30.5* | 18.3 | 1.8
CC(=O)c1ccc2c(c1)N(C)c1ccccc1S2 | 5.4 | 7.2 | 8.0 | 2.0 | -1.2 | -2.8
CC1=CC2(C)C(C3C(C)=CC2(C)C(=O)C3(C)O)C(C)(O)C1=O (centres undefined) | 1.4 | 2.0 | -13.2 | -3.2 | -1.5 | 4.1
CC(CN1CCCCC1)OC(=O)C(C)(c1ccccc1)c1ccccc1 (centres undefined) | -17.8 | -54.3 | 20.0 | 39.7* | -0.8 | -12.4
O=[N+]([O-])c1c(Nc2cccc(O)c2)cc(Cl)c2nonc12 | -2.2 | 1.7 | 60.0* | 15.2 | -1.9 | -5.2
Cn1nc(C(=O)NCc2ccccc2Cl)c2c1-c1ccccc1S(=O)(=O)C2 | -6.9 | -1.4 | -3.3 | -0.9 | 7.5 | -1.6
